Legend:
Influenza A virus [1] = test: Antiviral activity against Influenza A virus A/PR/8/34(H1N1) infected in MDCK cells assessed as reduction in virus-induced cytopathic effect after 3 days by microscopic method; assay type: functional, organism-based, A/Puerto Rico/8/1934(H1N1); details: Influenza A virus, A/Puerto Rico/8/1934(H1N1), MDCK, 72 h
In short: (§1)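 Semi-confluent MDCK cells were infected at an MOI of 0.0004 PFU/cell in Ultra-MDCK infection medium with 2 μg/mL TPCK-trypsin, together with compounds. After 3 days at 35 °C, CPE was scored by microscopy and confirmed by MTS formazan viability. EC50 is the concentration giving 50% inhibition of virus-induced CPE. Values are means of two to five independent tests.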

[2] = Selectivity index, ratio of MCC for MDCK cells to EC50 for Influenza A virus A/HK/7/87(H3N2) infected in MDCK cells assessed as reduction in virus-induced cytopathic effect by microscopic method; assay type: toxicity, cell-based; details: dog, read-out: Selectivity Index
In short: (§2)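 Selectivity index is MCC divided by EC50. MCC comes from microscopy of mock-infected MDCK cells. EC50 comes from microscopic scoring of virus-induced CPE in MDCK cells infected at an MOI of 0.0004 PFU/cell with TPCK-trypsin. Both readings were taken after 3 days at 35 °C.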

Influenza B virus [3] = test: Antiviral activity against Influenza B virus B/Ned/537/05 infected in MDCK cells after 3 days by MTS assay; assay type: functional, organism-based; details: B/Ned/537/05, MDCK, 72 h
In short: (§3)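 Semi-confluent MDCK cells were infected at an MOI of 0.0004 PFU/cell in Ultra-MDCK infection medium with 2 μg/mL TPCK-trypsin, together with compounds. After 3 days at 35 °C, CPE was scored by microscopy and confirmed by MTS formazan viability. Values are means of two to five independent tests.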

H3N2 subtype [4] = test: Antiviral activity against Influenza A virus A/HK/7/87(H3N2) infected in MDCK cells assessed as reduction in virus-induced cytopathic effect after 3 days by microscopic method; assay type: functional, organism-based; details: A/Hong Kong/7/1987(H3N2), 72 h; in short: as §1
[5] = Selectivity index, ratio of MCC for MDCK cells to EC50 for Influenza A virus A/PR/8/34(H1N1) infected in MDCK cells assessed as reduction in virus-induced cytopathic effect by microscopic method; assay type: toxicity, cell-based; details: dog, read-out: Selectivity Index; in short: as §2
[6] = Selectivity index, ratio of MCC for MDCK cells to EC50 for Influenza B virus B/HK/05/72 infected in MDCK cells assessed as reduction in virus-induced cytopathic effect by microscopic method; assay type: toxicity, cell-based; details: dog, read-out: Selectivity Index; in short: as §2
[7] = Cytotoxicity against MDCK cells assessed as alteration in cell morphology after 3 days by microscopic method; assay type: cell-based, Canis lupus familiaris; details: dog
In short: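 Mock-infected MDCK cells were treated with compounds in parallel with the antiviral assay, 3 days at 35 °C. MCC is the concentration causing minimal change in cell morphology by microscopy. CC50 is the 50% cytotoxic concentration by MTS formazan viability assay.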

Influenza A virus [8] = test: Antiviral activity against Influenza A virus A/PR/8/34(H1N1) infected in MDCK cells after 3 days by MTS assay; assay type: functional, organism-based, A/Puerto Rico/8/1934(H1N1); details: Influenza A virus, A/Puerto Rico/8/1934(H1N1), MDCK, 72 h; in short: as §1
[9] = Selectivity index, ratio of MCC for MDCK cells to EC50 for Influenza A virus A/Virginia/ATCC3/2009(H1N1pdm) infected in MDCK cells assessed as reduction in virus-induced cytopathic effect by microscopic method; assay type: toxicity, cell-based; details: dog, read-out: Selectivity Index; in short: as §2
Influenza A virus [10] = test: Antiviral activity against Influenza A virus A/Virginia/ATCC3/2009(H1N1pdm) infected in MDCK cells assessed as reduction in virus-induced cytopathic effect after 3 days by microscopic method; assay type: functional, organism-based, Influenza A virus (A/Virginia/03/2009(H1N1)); details: 72 h; in short: as §1
MDCK = test: (§4) Cytotoxicity against MDCK cells assessed as reduction in cell viability after 3 days by MTS assay; assay type: cell-based, Canis lupus familiaris; details: dog, mdck, 72 h
H3N2 subtype [11] = test: Antiviral activity against Influenza A virus A/HK/7/87(H3N2) infected in MDCK cells after 3 days by MTS assay; assay type: functional, organism-based; details: A/Hong Kong/7/1987(H3N2), 72 h; in short: as §1
[12] = Selectivity index, ratio of MCC for MDCK cells to EC50 for Influenza B virus B/Ned/537/05 infected in MDCK cells assessed as reduction in virus-induced cytopathic effect by microscopic method; assay type: toxicity, cell-based; details: dog, read-out: Selectivity Index; in short: as §2
Influenza B virus [13] = test: Antiviral activity against Influenza B virus B/Ned/537/05 infected in MDCK cells assessed as reduction in virus-induced cytopathic effect after 3 days by microscopic method; assay type: functional, organism-based; details: B/Ned/537/05, MDCK, 72 h; in short: as §3
Influenza A virus [14] = test: Antiviral activity against Influenza A virus A/Virginia/ATCC3/2009(H1N1pdm) infected in MDCK cells after 3 days by MTS assay; assay type: functional, organism-based, Influenza A virus (A/Virginia/03/2009(H1N1)); details: 72 h; in short: as §1
Influenza A virus [15] = test: Antiviral activity against Influenza A virus A/PR/8/34(H1N1) GFP-fused pseudotyped lentiviral particle expressing H1-HA/N1-NA infected in MDCK cells assessed as inhibition of pseudoparticle entry after 3 days by flow cytometry; assay type: functional, organism-based; details: A/Puerto Rico/8/1934(H1N1)
In short: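 MDCK cells were seeded at 7500/well and one day later were exposed to compounds plus GFP lentiviral pseudoparticles bearing A/PR/8/34 H1-HA and N1-NA, with HA0 activated by trypsin. After 3 days the cells were trypsinized, fixed in paraformaldehyde and analysed for GFP by flow cytometry. Entry inhibition was taken as the reduction in GFP signal. Data are the mean ± SEM of four independent experiments.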

Influenza B virus [16] = test: Antiviral activity against Influenza B virus B/HK/05/72 infected in MDCK cells assessed as reduction in virus-induced cytopathic effect after 3 days by microscopic method; assay type: functional, organism-based; details: B/Hong Kong/05/1972, MDCK, 72 h; in short: as §1
[17] = as §4; assay type: cell-based, Canis lupus familiaris; details: dog, MDCK cells
Influenza B virus [18] = test: Antiviral activity against Influenza B virus B/HK/05/72 infected in MDCK cells after 3 days by MTS assay; assay type: functional, organism-based; details: B/Hong Kong/05/1972, MDCK, 72 h; in short: as §1

SMILES | EC50 (Influenza A virus [1]) | selectivity ratio [2] | EC50 (Influenza B virus [3]) | EC50 (H3N2 subtype [4]) | selectivity ratio [5] | selectivity ratio [6] | MCC at 72 h [7] | EC50 (Influenza A virus [8]) | selectivity ratio [9] | EC50 (Influenza A virus [10]) | CC50 (MDCK) | EC50 (H3N2 subtype [11]) | selectivity ratio [12] | EC50 (Influenza B virus [13]) | EC50 (Influenza A virus [14]) | inhibition (Influenza A virus [15]) | EC50 (Influenza B virus [16]) | CC50 at 72 h [17] | EC50 (Influenza B virus [18])
CCCCCCCCSC1=C(SCCCCCCCC)C(=O)N(Cc2cn(C3C(=O)N[C@@H]4Cc5ccc(c(Cl)c5)Oc5cc6cc(c5O)Oc5ccc(cc5Cl)[C@@H](O[C@@H]5O[C@H](CO)[C@@H](O)[C@H](O)[C@H]5NC(C)=O)[C@H]5NC(=O)[C@H](NC(O)[C@@H]6NC(=O)[C@@H](NC4=O)c4cc(O)cc(c4)Oc4cc3ccc4O)c3ccc(O)c(c3)-c3c(O)cc(O)cc3[C@H](C(=O)O)NC5=O)nn2)C1=O (some centres undefined) | 9.2 µM | 10 | 7.2 µM | 8.9 µM | 10 | 10 | 73 µM | 12 µM | 10 | 4.4 µM | 49 µM | 6.3 µM | 10 | 6.7 µM | 3.4 µM |  |  |  | 
CCc1ccccc1OCCN1CCCCCC1 |  |  |  |  |  |  |  |  |  |  |  |  |  |  |  | Dose-dependent effect |  |  | 
CC(=O)N[C@H]1[C@H](O[C@@H]2c3ccc(c(Cl)c3)Oc3cc4cc(c3O)Oc3ccc(cc3Cl)C[C@H]3NC(=O)[C@H](n5cc(CCOc6c7cc(C(C)(C)C)cc6Cc6cc(C(C)(C)C)cc(c6O)Cc6cc(C(C)(C)C)cc(c6O)Cc6cc(C(C)(C)C)cc(c6O)C7)nn5)c5ccc(O)c(c5)Oc5cc(O)cc(c5)[C@H](NC3=O)C(=O)N[C@H]4C(O)N[C@H]3C(=O)N[C@H]2C(=O)N[C@@H](C(=O)O)c2cc(O)cc(O)c2-c2cc3ccc2O)O[C@H](CO)[C@@H](O)[C@@H]1O (some centres undefined) | > 100 µM |  |  | > 100 µM |  |  | ≥ 20 µM | 43 µM |  | 8.9 µM |  | 5.2 µM |  |  | 6.7 µM |  | > 100 µM | ≥ 58 µM | 5.7 µM
CCCCCCCCCCCCOCc1cn([C@H]2C(=O)N[C@@H]3Cc4ccc(c(Cl)c4)Oc4cc5cc(c4O)Oc4ccc(cc4Cl)[C@@H](O[C@@H]4O[C@H](CO)[C@@H](O)[C@H](O)[C@H]4NC(C)=O)[C@H]4NC(=O)[C@H](NC(O)[C@@H]5NC(=O)[C@@H](NC3=O)c3cc(O)cc(c3)Oc3cc2ccc3O)c2ccc(O)c(c2)-c2c(O)cc(O)cc2[C@H](C(=O)O)NC4=O)nn1 (some centres undefined) | > 100 µM |  |  | > 100 µM |  |  | 9.3 µM | > 100 µM |  | > 100 µM |  | > 100 µM |  |  | > 100 µM |  | > 100 µM | 2.3 µM | > 100 µM
CC(=O)N[C@H]1[C@H](O[C@@H]2c3ccc(c(Cl)c3)Oc3cc4cc(c3O)Oc3ccc(cc3Cl)C[C@H]3NC(=O)[C@H](n5cc(COc6cccc7ccccc67)nn5)c5ccc(O)c(c5)Oc5cc(O)cc(c5)[C@H](NC3=O)C(=O)N[C@H]4C(O)N[C@H]3C(=O)N[C@H]2C(=O)N[C@@H](C(=O)O)c2cc(O)cc(O)c2-c2cc3ccc2O)O[C@H](CO)[C@@H](O)[C@@H]1O (some centres undefined) | 11 µM |  |  | 15 µM |  |  | 20 µM | 11 µM |  | 11 µM |  | 8 µM |  |  | 4.4 µM |  | 15 µM | 47 µM | 6.6 µM
CCN(CC)CCCC(C)Nc1ccnc2cc(Cl)ccc12 (centres undefined) |  |  |  |  |  |  |  |  |  |  |  |  |  |  |  | Dose-dependent effect |  |  | 
CC(=O)N[C@H]1[C@H](O[C@@H]2c3ccc(c(Cl)c3)Oc3cc4cc(c3O)Oc3ccc(cc3Cl)C[C@H]3NC(=O)[C@H](N5C(=O)C(SC[C@H]6O[C@@H]7OC(C)(C)O[C@@H]7[C@H]7OC(C)(C)O[C@H]76)=C(SC[C@H]6O[C@@H]7OC(C)(C)O[C@@H]7[C@H]7OC(C)(C)O[C@H]76)C5=O)c5ccc(O)c(c5)Oc5cc(O)cc(c5)[C@H](NC3=O)C(=O)N[C@H]4C(O)N[C@H]3C(=O)N[C@H]2C(=O)N[C@@H](C(=O)O)c2cc(O)cc(O)c2-c2cc3ccc2O)O[C@H](CO)[C@@H](O)[C@@H]1O (some centres undefined) | > 100 µM | 5 | 4.2 µM | 2.3 µM | 5 | 5 | 20 µM | 9.1 µM | 5 | 2.1 µM | 26 µM | 1.7 µM | 5 | > 100 µM | 2.2 µM |  |  |  | 
CC(C)c1ccccc1NCCN1CCCCC1 |  |  |  |  |  |  |  |  |  |  |  |  |  |  |  | Dose-dependent effect |  |  | 
COC(=O)[C@@H]1NC(=O)[C@@H]2NC(=O)[C@H](NC(=O)[C@@H]3NC(=O)[C@H]4NC(=O)[C@H](NC(=O)[C@H](Nc5c(NCc6ccc(-c7ccccc7)cc6)c(=O)c5=O)c5ccc(O)c(c5)Oc5cc4cc(O)c5C)[C@H](O)c4ccc(cc4)Oc4cc3cc(c4O)Oc3ccc(cc3)[C@H]2O)c2ccc(O)c(c2)-c2c(O)cc(O)cc21 |  |  |  |  |  |  |  |  |  |  |  |  |  |  |  | Dose-dependent effect |  |  | 
